# According to PubChem BioAssay:
# The source made the active and inactive calls.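 The calls were made as follows, unless noted: active = NADPH fluorescence slope more negative than the mean of all samples by about 3 SD, 99.7% confidence; inactive = the rest.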
# How the values were obtained:
# [1] = inhibitors of TNFa-induced NFkB p65 translocation, primary screen, imaging, HUVEC, MLSMR starter and 10KST1 sets (AID 438;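 active = inhibition above 20% together with a positive visual image hit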;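 also: compound added about 3h40 before a 20 min TNFalpha stimulation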;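 as to inhibition: signal is the nuclear over cytoplasmic p65 intensity ratio per well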); details: HUVEC TNFa-induced p65 nuclear translocation; cell count: measured here: nuclei count (cytotoxicity indicator), at 2.08 µM; inhibition: at 2 µM, stronger effect = higher value, 0% TNFa-plus-vehicle, 100% no-TNFa wells
# [2] = endothelial E-selectin expression blockers – imaging, HUVEC, immunofluorescence, MLSMR starter and 10KST1 sets, primary screen (AID 487;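 active = visually confirmed hit in the image check and inhibition above 20%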;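 as to inhibition: signal is fraction of cell area covered by stained E-selectin grains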;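 as to nuclei count: 100% = median nuclei count of all wells on the same plate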); details: HUVEC TNFalpha-induced E-selectin immunofluorescence imaging, at 2 µM; inhibition: stronger effect = higher value; nuclei count: measured here: cell number, toxicity
# [3] = Primary imaging screen for DUSP6 inhibitors that restore phospho-Erk in transfected HeLa cells, chemical complementation (AID 609;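 active = compounds giving at least 50% inhibition in the cell-based MKP-3 phosphatase rescue imaging test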;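 as to inhibition: phospho-Erk level distribution per well compared with pooled transfected vehicle control wells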); details: HeLa MKP-3 transfected, phospho-Erk imaging KS statistic, at 10 µM, cells stimulated with TPA for 15 min
# [4] = target: Dual specificity protein phosphatase 6 (Homo sapiens) (UniProt Q16828); experiment: as above; details: HeLa MKP-3 transfected, phospho-Erk imaging KS statistic; at 10 µM; stronger effect = higher value; cells stimulated with TPA for 15 min
# Sequence of Dual specificity protein phosphatase 6 (Homo sapiens) (Q16828 whole entry, looked up): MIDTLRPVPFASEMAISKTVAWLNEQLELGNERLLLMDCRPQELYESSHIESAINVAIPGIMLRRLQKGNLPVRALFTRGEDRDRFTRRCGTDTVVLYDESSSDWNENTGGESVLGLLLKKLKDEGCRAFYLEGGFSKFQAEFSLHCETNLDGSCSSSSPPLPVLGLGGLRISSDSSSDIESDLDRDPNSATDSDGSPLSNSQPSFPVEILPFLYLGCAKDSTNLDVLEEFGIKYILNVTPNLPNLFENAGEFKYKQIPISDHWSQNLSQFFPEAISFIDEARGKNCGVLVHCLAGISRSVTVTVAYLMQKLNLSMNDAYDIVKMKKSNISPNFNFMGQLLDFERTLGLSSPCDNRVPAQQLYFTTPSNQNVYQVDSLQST
# [5] = target: Voltage-gated potassium channel subunit beta-2 (Rattus norvegicus) (UniProt P62483); experiment: inhibitors of rat Kvbeta2 reductase activity – biochemical, NADPH fluorescence, primary screen (AID 622;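 active = fluorescence slope higher than the sample average by over 3 SD, cut at about -0.22 in these data, passing the limit was not always enough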;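 also: slope of raw intensity against log time taken from 70 to 1610 s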); details: recombinant KvBeta, 4-cyanobenzaldehyde reduction, at 10 µM, stronger effect = higher value
# Sequence of Voltage-gated potassium channel subunit beta-2 (Rattus norvegicus) (P62483 whole entry, looked up): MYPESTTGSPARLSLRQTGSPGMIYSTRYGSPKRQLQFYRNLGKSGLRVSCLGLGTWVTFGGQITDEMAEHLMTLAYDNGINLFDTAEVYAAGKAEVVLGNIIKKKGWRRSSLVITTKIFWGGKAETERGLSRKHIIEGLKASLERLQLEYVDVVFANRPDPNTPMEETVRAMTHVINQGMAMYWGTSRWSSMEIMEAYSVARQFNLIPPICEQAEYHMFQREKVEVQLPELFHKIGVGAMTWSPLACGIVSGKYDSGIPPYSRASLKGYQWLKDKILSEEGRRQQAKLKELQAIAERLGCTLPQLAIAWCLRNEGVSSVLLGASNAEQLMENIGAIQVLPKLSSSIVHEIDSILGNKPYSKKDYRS
# [6] = target: Voltage-gated potassium channel subunit beta-2 (Rattus norvegicus) (UniProt P62483); experiment: enhancers of rat Kvbeta2 NADPH turnover – biochemical, NADPH fluorescence, primary screen (AID 623); details: Recombinant KvBeta, NADPH fluorescence decrease slope, 10 min; at 10 µM; stronger effect = lower value;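 also: fluorescence intensity change per second fitted from 20 to 320 s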
# [7] = target: Alpha-2C adrenergic receptor (Homo sapiens) (UniProt P18825); experiment: compounds altering alpha2C-coupled GIRK flux – cell-based, HEK293 alpha2C/GIRK1/2, thallium flux, primary screen (AID 624;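 active = fluorescence slope after compound addition differing from the mean of all screened samples at 99.7% confidence, in either direction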;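 also: slope of fluorescence ratio to pre-addition baseline per second over 15 to 24 s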); details: thallium flux BTC fluorescence, at 10 µM, actives lie on both sides
# Sequence of Alpha-2C adrenergic receptor (Homo sapiens) (P18825 whole entry, looked up): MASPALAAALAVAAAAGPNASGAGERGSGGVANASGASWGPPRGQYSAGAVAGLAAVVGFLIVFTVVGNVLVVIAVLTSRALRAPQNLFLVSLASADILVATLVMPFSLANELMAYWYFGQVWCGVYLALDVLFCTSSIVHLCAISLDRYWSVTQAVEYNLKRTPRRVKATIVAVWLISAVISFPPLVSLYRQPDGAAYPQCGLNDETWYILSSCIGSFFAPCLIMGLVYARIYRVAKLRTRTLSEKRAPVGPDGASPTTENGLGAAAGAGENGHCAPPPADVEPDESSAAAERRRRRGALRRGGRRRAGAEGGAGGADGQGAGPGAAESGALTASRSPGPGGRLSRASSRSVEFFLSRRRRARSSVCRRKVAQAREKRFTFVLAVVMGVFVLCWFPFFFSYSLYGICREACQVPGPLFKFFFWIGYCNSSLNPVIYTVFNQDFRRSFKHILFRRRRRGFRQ
# [8] = inhibitors of larval lipid processing in zebrafish, primary screen, whole organism, PED6 fluorescence, gall bladder and intestine (AID 686;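 active = a full or partial loss of lipid-probe fluorescence in the fish gall bladder, intestine or both, judged by eye; inactive = no fluorescence loss, or compound toxic to the fish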;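 also: larvae 5 to 7 days old with five fish per well; signal comes from phospholipase A2 cleavage of quenched PED6 carried via bile; overnight exposure to compound and PED6 before scoring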); details: Zebrafish larvae PED6 lipid processing, fluorescence scoring; screened at 20 µM (by protocol)
# Method in brief: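 system = live zebrafish larvae aged 5-7 days, whole organism | probe or stimulus = ingested quenched lipid PED6 at 100 nM | doses = 20 µM single dose | timing = overnight exposure | detection = fluorescence microscopy with visual scoring of gall bladder and intestine | read-out = visual per-well fluorescence inhibition score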
# [9] = loss of swimming-algae plug formation – whole organism, Chlamydomonas reinhardtii, WT vs cilia-less mutant, absorbance, 96-well, primary screen (AID 463189;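 active = inhibition at or above 50% relative to wild type and mutant plate controls; inactive = inhibition below 50%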;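 also: 0% = wild type cc124 cells in DMSO and 100% = ciliumless bld1 mutant cells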); details: Chlamydomonas reinhardtii gravitaxis, OD600 absorbance, 2 days; at 10 µM; stronger effect = higher value
# [10] = measured here: cell density z-score
# [11] = measured here: nuclear c-Myc green intensity z-score
# [12] = measured here: nuclear pErk red intensity z-score, stronger effect = higher value
smiles,measurement,setting,value
CN(C)c1nc2sc3c(c2c(=O)n1C)CC(C)(C)OC3,cell count,[1],651
same,inhibition,[1],-12.1% (inactive)
same,inhibition,[2],-452% (inactive)
same,nuclei count,[2],185%
same,z-score,[3]; [10],-0.36
same,z-score,[3]; [11],0.198
same,z-score,[3]; [12],1
same,inhibition,[4],-0.159% (inactive)
same,fluorescence slope,[5],-0.514 (inactive)
same,NADPH fluorescence slope,[6],-4.6e-05 (inactive)
same,slope,[7],0.00471 (inactive)
same,outcome,[8],inactive
same,inhibition,[9],157% (active)
CCCOc1cccc(C2C(C(=O)c3ccc(C)o3)=C(O)C(=O)N2CCCN(C)C)c1 (configuration not stated),cell count,[1],432
same,inhibition,[1],3.5% (inactive)
same,inhibition,[2],48.5% (inactive)
same,nuclei count,[2],77.5%
same,z-score,[3]; [10],-0.596
same,z-score,[3]; [11],-1.82
same,z-score,[3]; [12],0.0129
same,inhibition,[4],-11.9% (inactive)
same,fluorescence slope,[5],-0.45 (inactive)
same,NADPH fluorescence slope,[6],-9.1e-06 (inactive)
same,slope,[7],0.00522 (inactive)
same,outcome,[8],inactive
same,inhibition,[9],-2.38% (inactive)
CSc1nnc2n(C3CCCCC3)c(=O)c3c4c(sc3n12)CCCC4,cell count,[1],609
same,inhibition,[1],-10.6% (inactive)
same,inhibition,[2],-12.8% (inactive)
same,nuclei count,[2],111%
same,z-score,[3]; [10],-0.921
same,z-score,[3]; [11],-0.992
same,z-score,[3]; [12],-0.882
same,inhibition,[4],-2.07% (inactive)
same,fluorescence slope,[5],-0.502 (inactive)
same,NADPH fluorescence slope,[6],-0.000304 (inactive)
same,slope,[7],0.0054 (inactive)
same,outcome,[8],inactive
same,inhibition,[9],-18.3% (inactive)
COCCOC(=O)C1=C(C)OC(N)=C(C#N)C1c1ccco1 (configuration not stated),cell count,[1],364
same,inhibition,[1],-7.8% (inactive)
same,inhibition,[2],-269% (inactive)
same,nuclei count,[2],165%
same,z-score,[3]; [10],-0.623
same,z-score,[3]; [11],-0.763
same,z-score,[3]; [12],1.29
same,inhibition,[4],-13.5% (inactive)
same,fluorescence slope,[5],-0.406 (inactive)
same,NADPH fluorescence slope,[6],-4.7e-05 (inactive)
same,slope,[7],0.00481 (inactive)
same,outcome,[8],inactive
same,inhibition,[9],20.2% (inactive)
Cc1nc(Nc2ncc3c(n2)CCCC3=O)nc2ccccc12,cell count,[1],372
same,inhibition,[1],3.8% (inactive)
same,inhibition,[2],26.2% (inactive)
same,nuclei count,[2],122%
same,z-score,[3]; [10],0.317
same,z-score,[3]; [11],-0.989
same,z-score,[3]; [12],1.03
same,inhibition,[4],9.42% (inactive)
same,fluorescence slope,[5],-0.403 (inactive)
same,NADPH fluorescence slope,[6],-0.000152 (inactive)
same,slope,[7],0.00649 (inactive)
same,outcome,[8],inactive
same,inhibition,[9],22.8% (inactive)
CC(C)(C)NC(=O)CSc1nsc(SCC(=O)NC(C)(C)C)c1C#N,cell count,[1],601
same,inhibition,[1],-26% (inactive)
same,inhibition,[2],18.9% (inactive)
same,nuclei count,[2],178%
same,z-score,[3]; [10],-0.466
same,z-score,[3]; [11],-1.37
same,z-score,[3]; [12],0.955
same,inhibition,[4],-4.27% (inactive)
same,fluorescence slope,[5],-0.412 (inactive)
same,NADPH fluorescence slope,[6],-6.5e-05 (inactive)
same,slope,[7],0.00541 (inactive)
same,outcome,[8],inactive
same,inhibition,[9],12.4% (inactive)
CSCCC(CO)NC(=O)OCc1ccccc1 (configuration not stated),cell count,[1],562
same,inhibition,[1],-15% (inactive)
same,inhibition,[2],-130% (inactive)
same,nuclei count,[2],142%
same,z-score,[3]; [10],1.72
same,z-score,[3]; [11],-0.612
same,z-score,[3]; [12],-0.962
same,inhibition,[4],3.97% (inactive)
same,fluorescence slope,[5],-0.503 (inactive)
same,NADPH fluorescence slope,[6],-8.5e-05 (inactive)
same,slope,[7],0.00774 (inactive)
same,outcome,[8],inactive
same,inhibition,[9],2.98% (inactive)
CCOc1nnnc2c1sc1nc(N3CCOCC3)c3c(c12)CC(C)(C)OC3,cell count,[1],579
same,inhibition,[1],-3.2% (inactive)
same,inhibition,[2],-78.7% (inactive)
same,nuclei count,[2],116%
same,z-score,[3]; [10],-0.458
same,z-score,[3]; [11],-0.399
same,z-score,[3]; [12],-0.83
same,inhibition,[4],-6.86% (inactive)
same,fluorescence slope,[5],-0.35 (inactive)
same,NADPH fluorescence slope,[6],1.4e-05 (inactive)
same,slope,[7],0.00623 (inactive)
same,outcome,[8],inactive
same,inhibition,[9],-7.31% (inactive)
CN1C(=O)CC(N2CCN(c3ccc(Cl)c(Cl)c3)CC2)C1=O (configuration not stated),cell count,[1],379
same,inhibition,[1],-3.9% (inactive)
same,inhibition,[2],-80.8% (inactive)
same,nuclei count,[2],94.7%
same,z-score,[3]; [10],-1.07
same,z-score,[3]; [11],0.418
same,z-score,[3]; [12],-1.7
same,inhibition,[4],5.65% (inactive)
same,fluorescence slope,[5],-0.541 (inactive)
same,NADPH fluorescence slope,[6],-7.5e-05 (inactive)
same,slope,[7],0.00484 (inactive)
same,outcome,[8],inactive
same,inhibition,[9],0.241% (inactive)
Cc1cc(=O)n2[nH]cnc2n1,cell count,[1],517
same,inhibition,[1],-4.6% (inactive)
same,inhibition,[2],-138% (inactive)
same,nuclei count,[2],125%
same,z-score,[3]; [10],1.56
same,z-score,[3]; [11],-0.453
same,z-score,[3]; [12],-0.845
same,inhibition,[4],5.57% (inactive)
same,fluorescence slope,[5],-0.502 (inactive)
same,NADPH fluorescence slope,[6],-0.000147 (inactive)
same,slope,[7],0.00471 (inactive)
same,outcome,[8],inactive
same,inhibition,[9],-0.839% (inactive)
Clc1ccc2[nH]c3c(NCCN4CCOCC4)ncnc3c2c1,cell count,[1],504
same,inhibition,[1],-25% (inactive)
same,inhibition,[2],-70% (inactive)
same,nuclei count,[2],154%
same,z-score,[3]; [10],-1.3
same,z-score,[3]; [11],0.291
same,z-score,[3]; [12],1.3
same,inhibition,[4],-2.47% (inactive)
same,fluorescence slope,[5],-0.503 (inactive)
same,NADPH fluorescence slope,[6],-3.9e-05 (inactive)
same,slope,[7],0.00429 (inactive)
same,outcome,[8],inactive
same,inhibition,[9],2.54% (inactive)
C=CCOc1nc2c(c(=O)n(C)c(=O)n2C)n1Cc1ccc(Cl)cc1Cl,cell count,[1],555
same,inhibition,[1],1.8% (inactive)
same,inhibition,[2],-31.1% (inactive)
same,nuclei count,[2],103%
same,z-score,[3]; [10],-0.56
same,z-score,[3]; [11],-0.295
same,z-score,[3]; [12],0.979
same,inhibition,[4],-6.48% (inactive)
same,fluorescence slope,[5],-0.591 (inactive)
same,NADPH fluorescence slope,[6],-4.9e-05 (inactive)
same,slope,[7],0.00522 (inactive)
same,outcome,[8],inactive
same,inhibition,[9],4.68% (inactive)
CSc1nc2sc3c(c2c(=O)[nH]1)CCC(C)C3 (configuration not stated),cell count,[1],503
same,inhibition,[1],-19.4% (inactive)
same,inhibition,[2],-109% (inactive)
same,nuclei count,[2],191%
same,z-score,[3]; [10],-1.18
same,z-score,[3]; [11],2.07
same,z-score,[3]; [12],-0.579
same,inhibition,[4],20.2% (inactive)
same,fluorescence slope,[5],-0.364 (inactive)
same,NADPH fluorescence slope,[6],1.3e-05 (inactive)
same,slope,[7],0.00953 (active)
same,outcome,[8],inactive
same,inhibition,[9],3.37% (inactive)
CCOc1ccc(-c2nnc3sc(-c4ccccc4OC)nn23)cc1,cell count,[1],613
same,inhibition,[1],-5.4% (inactive)
same,inhibition,[2],36% (inactive)
same,nuclei count,[2],174%
same,z-score,[3]; [10],-0.391
same,z-score,[3]; [11],2.01
same,z-score,[3]; [12],-1.56
same,inhibition,[4],-9.66% (inactive)
same,fluorescence slope,[5],-0.403 (inactive)
same,NADPH fluorescence slope,[6],-0.000132 (inactive)
same,slope,[7],0.00485 (inactive)
same,outcome,[8],inactive
same,inhibition,[9],0.927% (inactive)
